Test results published in ChEMBL document CHEMBL1649494, “Hypersusceptibility to azole antifungals in a clinical isolate of Candida glabrata with reduced aerobic growth” (2009).
≈ marks a conversion by molar mass, not a printed value.

What was measured:
Assay type in all cases: functional
Nakaseomyces glabratus [1] = test: Antifungal activity against Candida glabrata isolate 22852 by Etest method
Outline: (§1)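 MIC by Etest strips on Casitone agar plates (pH 7.2, chloramphenicol-supplemented), run per manufacturer's recommendations; isolates maintained on YEPD agar by regular passage.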

Nakaseomyces glabratus [2] = test: Antifungal activity against Candida glabrata isolate 22853 by Etest method; outline: as §1
Nakaseomyces glabratus [3] = test: Antifungal activity against Candida glabrata isolate 22852 at 10 ug after 48 hrs by disk diffusion method; details: isolate 22852, 48 h, read-out: DIZ
Nakaseomyces glabratus [4] = test: Antifungal activity against Candida glabrata isolate 22853 at 10 ug after 48 hrs by disk diffusion method; details: isolate 22853, 48 h, read-out: DIZ
Nakaseomyces glabratus [5] = test: Antifungal activity against Candida glabrata isolate 21231 at 10 ug after 48 hrs by disk diffusion method; details: isolate 21231, 48 h, read-out: DIZ
Nakaseomyces glabratus [6] = test: Antifungal activity against Candida glabrata isolate 21231 by Etest method; outline: as §1
Nakaseomyces glabratus [7] = test: Antifungal activity against Candida glabrata isolate 22852 at 15 ug after 48 hrs by disk diffusion method; details: isolate 22852, 48 h, read-out: DIZ
Nakaseomyces glabratus [8] = test: Antifungal activity against Candida glabrata isolate 22853 at 15 ug after 48 hrs by disk diffusion method; details: isolate 22853, 48 h, read-out: DIZ
Nakaseomyces glabratus [9] = test: Antifungal activity against Candida glabrata isolate 21231 at 15 ug after 48 hrs by disk diffusion method; details: isolate 21231, 48 h, read-out: DIZ

## C[C@@H]1[C@H](O)[C@@H](C)/C=C/C=C/C=C/C=C/C=C/C=C/C=C/[C@H](O[C@@H]2O[C@H](C)[C@@H](O)[C@H](N)[C@@H]2O)C[C@@H]2O[C@](O)(C[C@@H](O)C[C@@H](O)[C@H](O)CC[C@@H](O)C[C@@H](O)CC(=O)O[C@H]1C)C[C@H](O)[C@H]2C(=O)O [AMPHOTERICIN B]
Nakaseomyces glabratus [1]
  MIC: 0.032 mg/L (≈ 0.0346 µM)
Nakaseomyces glabratus [2]
  MIC: 0.047 mg/L (≈ 0.0509 µM)
Nakaseomyces glabratus [3]
  zone of inhibition at 10 µg/disc: 40 mm
Nakaseomyces glabratus [4]
  zone of inhibition at 10 µg/disc: 31 mm
Nakaseomyces glabratus [5]
  zone of inhibition at 10 µg/disc: 27 mm
Nakaseomyces glabratus [6]
  MIC: 0.047 mg/L (≈ 0.0509 µM)

## Clc1ccccc1C(c1ccccc1)(c1ccccc1)n1ccnc1 [CLOTRIMAZOLE]
Nakaseomyces glabratus [3]
  zone of inhibition at 10 µg/disc: 50 mm
Nakaseomyces glabratus [4]
  zone of inhibition at 10 µg/disc: 12 mm
Nakaseomyces glabratus [5]
  zone of inhibition at 10 µg/disc: 25 mm

## Clc1ccc(COC(Cn2ccnc2)c2ccc(Cl)cc2Cl)cc1 (configuration not stated) [ECONAZOLE]
Nakaseomyces glabratus [3]
  zone of inhibition at 10 µg/disc: 50 mm
Nakaseomyces glabratus [4]
  zone of inhibition at 10 µg/disc: 13 mm
Nakaseomyces glabratus [5]
  zone of inhibition at 10 µg/disc: 25 mm

## OC(Cn1cncn1)(Cn1cncn1)c1ccc(F)cc1F [FLUCONAZOLE]
Nakaseomyces glabratus [1]
  MIC: 0.94 mg/L (≈ 3.07 µM)
Nakaseomyces glabratus [7]
  zone of inhibition at 15 µg/disc: 50 mm
Nakaseomyces glabratus [2]
  MIC: > 256 mg/L
Nakaseomyces glabratus [8]
  zone of inhibition at 15 µg/disc: 0 mm
Nakaseomyces glabratus [9]
  zone of inhibition at 15 µg/disc: 21 mm
Nakaseomyces glabratus [6]
  MIC: 6 mg/L (≈ 19.6 µM)

## CC(=O)N1CCN(c2ccc(OCC3COC(Cn4ccnc4)(c4ccc(Cl)cc4Cl)O3)cc2)CC1 (configuration not stated) [KETOCONAZOLE]
Nakaseomyces glabratus [3]
  zone of inhibition at 10 µg/disc: 50 mm
Nakaseomyces glabratus [4]
  zone of inhibition at 10 µg/disc: 16 mm
Nakaseomyces glabratus [5]
  zone of inhibition at 10 µg/disc: 33 mm

## Clc1ccc(COC(Cn2ccnc2)c2ccc(Cl)cc2Cl)c(Cl)c1 (configuration not stated) [MICONAZOLE]
Nakaseomyces glabratus [3]
  zone of inhibition at 10 µg/disc: 35 mm
Nakaseomyces glabratus [4]
  zone of inhibition at 10 µg/disc: 0 mm
Nakaseomyces glabratus [5]
  zone of inhibition at 10 µg/disc: 21 mm

## C[C@@H](c1ncncc1F)[C@](O)(Cn1cncn1)c1ccc(F)cc1F [VORICONAZOLE]
Nakaseomyces glabratus [1]
  MIC: 0.003 mg/L (≈ 0.00859 µM)
Nakaseomyces glabratus [2]
  MIC: 4 mg/L (≈ 11.5 µM)
Nakaseomyces glabratus [6]
  MIC: 0.047 mg/L (≈ 0.135 µM)
